Experimental data published in ChEMBL document CHEMBL4033712, “Synthesis and biological evaluation of new C-12(α/β)-(N-) sulfamoyl-phenylamino-14-deoxy-andrographolide derivatives as potent anti-cancer agents” (Bioorg Med Chem Lett, 2017).

Experiments:
Type in all cases: functional
K562 = assay: Growth inhibition of human K562 cells incubated for 48 hrs by sulforhodamine B assay; conditions: K562, 48 h
Summary of the method: (§1)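 NCI-60 five-dose screen at 0.01, 0.1, 1, 10 and 100 µM, 48 h incubation, sulforhodamine B end point. GI50 (50% decrease in net growth), TGI (total growth inhibition) and LC50 (net 50% loss of initial cells) taken from log concentration versus % growth inhibition curves.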

PC-3 = assay: Growth inhibition of human PC3 cells incubated for 48 hrs by sulforhodamine B assay; conditions: PC-3, 48 h; summary of the method: as §1
HL-60(TB) = assay: Growth inhibition of human HL-60(TB) cells incubated for 48 hrs by sulforhodamine B assay; conditions: HL-60, 48 h
Summary of the method: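 NCI-60 five-dose screen at 0.01, 0.1, 1, 10 and 100 µM for 48 h, sulforhodamine B read-out. GI50 taken from log concentration versus % growth inhibition curves as the concentration giving 50% decrease in net cell growth.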

SK-MEL-5 = assay: Growth inhibition of human SK-MEL-5 cells incubated for 48 hrs by sulforhodamine B assay; conditions: SK-MEL-5, 48 h
Summary of the method: (§2)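 NCI 60 human tumour cell line panel, five-dose study at 0.01, 0.1, 1, 10 and 100 µM, 48 h incubation. Sulforhodamine B protein-binding dye end point. GI50 (50% decrease in net cell growth), TGI (total growth inhibition) and LC50 (net 50% loss of initial cells) read from log concentration versus % growth inhibition curves.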

MDA-MB-435 = assay: Growth inhibition of human MDA-MB-435 cells incubated for 48 hrs by sulforhodamine B assay; conditions: MDA-MB-435, 48 h; summary of the method: as §1
COLO 205 = assay: Growth inhibition of human COLO205 cells incubated for 48 hrs by sulforhodamine B assay; conditions: COLO 205, 48 h; summary of the method: as §1
SNB-75 = assay: Growth inhibition of human SNB75 cells incubated for 48 hrs by sulforhodamine B assay; conditions: SNB-75, 48 h; summary of the method: as §2
RXF 393 = assay: Growth inhibition of human RXF393 cells incubated for 48 hrs by sulforhodamine B assay; conditions: RXF 393, 48 h; summary of the method: as §2
786-0 = assay: Growth inhibition of human 786-0 cells incubated for 48 hrs by sulforhodamine B assay; conditions: 786-0, 48 h; summary of the method: as §1
EKVX = assay: Growth inhibition of human EKVX cells incubated for 48 hrs by sulforhodamine B assay; summary of the method: as §1
CAKI-1 = assay: Growth inhibition of human Caki1 cells incubated for 48 hrs by sulforhodamine B assay; conditions: CAKI-1, 48 h; summary of the method: as §1
OVCAR-3 = assay: Growth inhibition of human OVCAR3 cells incubated for 48 hrs by sulforhodamine B assay; conditions: OVCAR-3, 48 h; summary of the method: as §1
M14 = assay: Growth inhibition of human M14 cells incubated for 48 hrs by sulforhodamine B assay; conditions: M14, 48 h; summary of the method: as §1
HOP-62 = assay: Growth inhibition of human HOP62 cells incubated for 48 hrs by sulforhodamine B assay; conditions: HOP-62, 48 h; summary of the method: as §1
OVCAR-5 = assay: Growth inhibition of human OVCAR5 cells incubated for 48 hrs by sulforhodamine B assay; conditions: OVCAR-5, 48 h; summary of the method: as §1
HOP-92 = assay: Anticancer activity against human HOP92 cells assessed as cell growth at 10 uM after 48 hrs by sulforhodamine B assay relative to control; conditions: HOP-92, 48 h, read-out: Activity
Summary of the method: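 Single-dose NCI-60 panel screen: compound added at 10 µM and the culture incubated 48 h. The end point was read by protein staining with sulforhodamine B. The value is percent growth of treated cells relative to untreated control cells, reported as a mean graph across the panel.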

MCF7 = assay: Growth inhibition of human MCF7 cells incubated for 48 hrs by sulforhodamine B assay; conditions: MCF7, 48 h; summary of the method: as §1
UO-31 = assay: Growth inhibition of human UO31 cells incubated for 48 hrs by sulforhodamine B assay; conditions: UO-31, 48 h; summary of the method: as §2
ACHN = assay: Growth inhibition of human ACHN cells incubated for 48 hrs by sulforhodamine B assay; summary of the method: as §1
SF-539 = assay: Growth inhibition of human SF539 cells incubated for 48 hrs by sulforhodamine B assay; conditions: SF-539, 48 h; summary of the method: as §2
MOLT-4 = assay: Growth inhibition of human MOLT4 cells incubated for 48 hrs by sulforhodamine B assay; conditions: MOLT-4, 48 h; summary of the method: as §1
HT-29 = assay: Growth inhibition of human HT-29 cells incubated for 48 hrs by sulforhodamine B assay; conditions: HT-29, 48 h; summary of the method: as §1
UACC-62 = assay: Growth inhibition of human UACC62 cells incubated for 48 hrs by sulforhodamine B assay; conditions: UACC-62, 48 h; summary of the method: as §2
KM12 = assay: Growth inhibition of human KM12 cells incubated for 48 hrs by sulforhodamine B assay; conditions: KM12, 48 h; summary of the method: as §1
SW-620 = assay: Growth inhibition of human SW620 cells incubated for 48 hrs by sulforhodamine B assay; conditions: SW-620, 48 h; summary of the method: as §2
CCRF-CEM = assay: Growth inhibition of human CCRF-CEM cells incubated for 48 hrs by sulforhodamine B assay; summary of the method: as §1
NCI-H23 = assay: Growth inhibition of human NCI-H23 cells incubated for 48 hrs by sulforhodamine B assay; conditions: NCI-H23, 48 h; summary of the method: as §1
SF-268 = assay: Growth inhibition of human SF268 cells incubated for 48 hrs by sulforhodamine B assay; conditions: SF-268, 48 h; summary of the method: as §2
[1] = read-out: LC50 (the source's name)

C=C1CC[C@@H]2[C@](C)(COC(C)=O)[C@H](OC(C)=O)CC[C@@]2(C)[C@H]1CC(Nc1ccc(S(=O)(=O)Nc2ccc(Cl)nn2)cc1)C1=CCOC1=O (stereo not given in full)
GI50 (K562): 0.52 µM
TGI (K562): 5.19 µM
CC50 (K562; [1]): > 100 µM
GI50 (PC-3): 2.24 µM
TGI (PC-3): 5.25 µM
CC50 (PC-3; [1]): 15.8 µM
GI50 (HL-60(TB)): 1.32 µM
TGI (HL-60(TB)): 4.44 µM
CC50 (HL-60(TB); [1]): > 100 µM
GI50 (SK-MEL-5): 1.6 µM
TGI (SK-MEL-5): 3.13 µM
CC50 (SK-MEL-5; [1]): 6.13 µM
GI50 (MDA-MB-435): 1.4 µM
TGI (MDA-MB-435): 3.17 µM
CC50 (MDA-MB-435; [1]): 7.16 µM
GI50 (COLO 205): 1.46 µM
TGI (COLO 205): 3.16 µM
CC50 (COLO 205; [1]): 6.86 µM
GI50 (SNB-75): 1.44 µM
TGI (SNB-75): 5.9 µM
CC50 (SNB-75; [1]): 24.3 µM
GI50 (RXF 393): 1.77 µM
TGI (RXF 393): 3.29 µM
CC50 (RXF 393; [1]): 6.14 µM
GI50 (786-0): 1.69 µM
LC50 (concentration giving net 50% loss of initial cells) (786-0): 5.83 µM
TGI (786-0): 3.14 µM
GI50 (EKVX): 4.53 µM
TGI (EKVX): 17 µM
CC50 (EKVX; [1]): 41.3 µM
GI50 (CAKI-1): 2.28 µM
TGI (CAKI-1): 100 µM
CC50 (CAKI-1; [1]): 31.7 µM
GI50 (OVCAR-3): 1.22 µM
TGI (OVCAR-3): 2.51 µM
CC50 (OVCAR-3; [1]): 5.18 µM
GI50 (M14): 1.45 µM
TGI (M14): 3.41 µM
CC50 (M14; [1]): 8.04 µM
GI50 (HOP-62): 1.46 µM
TGI (HOP-62): 2.99 µM
CC50 (HOP-62; [1]): 6.12 µM
GI50 (OVCAR-5): 2.01 µM
LC50 (concentration causing net 50% loss of initial cells) (OVCAR-5): 8.63 µM
TGI (OVCAR-5): 4.16 µM
growth at 10 µM (HOP-92): 69.8%
GI50 (MCF7): 0.78 µM
TGI (MCF7): 2.9 µM
GI50 (UO-31): 1.45 µM
LC50 (concentration giving net 50% loss of initial cells) (UO-31): 5.73 µM
TGI (UO-31): 2.88 µM
GI50 (ACHN): 1.68 µM
TGI (ACHN): 3.32 µM
CC50 (ACHN; [1]): 6.57 µM
GI50 (SF-539): 1.23 µM
TGI (SF-539): 2.63 µM
CC50 (SF-539; [1]): 5.62 µM
GI50 (MOLT-4): 1.96 µM
TGI (MOLT-4): > 100 µM
CC50 (MOLT-4; [1]): > 100 µM
GI50 (HT-29): 1.18 µM
TGI (HT-29): 2.68 µM
GI50 (UACC-62): 1.49 µM
TGI (UACC-62): 3.86 µM
CC50 (UACC-62; [1]): 10 µM
GI50 (KM12): 1.7 µM
TGI (KM12): 3.49 µM
CC50 (KM12; [1]): 7.16 µM
GI50 (SW-620): 1.07 µM
TGI (SW-620): 2.8 µM
CC50 (SW-620; [1]): 7.34 µM
GI50 (CCRF-CEM): 0.46 µM
TGI (CCRF-CEM): 2.6 µM
CC50 (CCRF-CEM; [1]): > 100 µM
GI50 (NCI-H23): 2.06 µM
TGI (NCI-H23): 5.35 µM
CC50 (NCI-H23; [1]): 43.2 µM
GI50 (SF-268): 1.8 µM
TGI (SF-268): 3.67 µM
CC50 (SF-268; [1]): 7.51 µM
